TRPML3 ag: human TRPML3 channel agonists, primary screen, cell-based, HEK293 TRPML3-YFP, Fluo-8 calcium fluorescence, 3 µM | Mucolipin-3 (Homo sapiens), Q8TDD5 | 100% = the carbachol control signal | activation, % at 3 µM | 220,000 compounds, 0.29% hits | AID 1448, 2008;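 active = activation above its plate's cutoff, the mean activation of the plate's test wells plus 3 SD, cut at about 12% in these data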
Target sequence (Q8TDD5 whole entry, looked up): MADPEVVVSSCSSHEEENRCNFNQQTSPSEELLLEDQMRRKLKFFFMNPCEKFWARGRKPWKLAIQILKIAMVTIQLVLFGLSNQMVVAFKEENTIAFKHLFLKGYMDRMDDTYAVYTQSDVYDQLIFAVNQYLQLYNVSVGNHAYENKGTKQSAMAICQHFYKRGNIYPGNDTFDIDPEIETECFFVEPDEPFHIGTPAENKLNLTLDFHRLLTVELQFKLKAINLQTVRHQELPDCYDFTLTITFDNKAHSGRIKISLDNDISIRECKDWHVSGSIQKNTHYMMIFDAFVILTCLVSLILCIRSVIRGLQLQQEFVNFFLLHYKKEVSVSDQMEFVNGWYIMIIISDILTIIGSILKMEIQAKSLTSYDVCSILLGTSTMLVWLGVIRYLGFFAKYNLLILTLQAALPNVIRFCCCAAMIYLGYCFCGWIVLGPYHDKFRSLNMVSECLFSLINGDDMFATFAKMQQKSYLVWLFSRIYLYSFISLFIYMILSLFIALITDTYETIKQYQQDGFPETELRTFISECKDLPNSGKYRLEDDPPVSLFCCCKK
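Test system – HEK293 line with stable expression of human TRPML3-YFP channel · Control set – carbachol 87 µM final as high control (100%), DMSO as low control (0%) · Signal – Fluo-8 calcium dye fluorescence, ex 470-495, em 515-575 nm · Incubation – 1-h 37 °C dye load, 5-s basal, 120-s post-compound reads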
TRPN1 ag: zebrafish TRPN1 channel agonists, primary screen, cell-based, HEK293, calcium fluorescence; transient receptor potential cation channel N1 (TRPN1/NompC), Danio rerio; HEK293 zebrafish TRPN1-YFP, Fluo-8 calcium fluorescence; 100% = response to 87 µM carbachol; activation, % at 3 µM; 220,000 compounds, 0.18% hits; AID 1424, 2008;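 active = activation above its plate's cutoff, the mean activation of test wells on that plate plus 3 SD, cut at about 19% in these data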
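Assay system: Zebrafish TRPN1-YFP in HEK293 cells | Incubation: Dye loading 1 h at 37 °C, then 30 min room temperature | Measured by: Kinetic Fluo-8 fluorescence, ex 470-495, em 515-575 nm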
OXTR agonist: human OXTR agonists, primary screen, fluorescence, CHO-OTR cells, Fluo-8 calcium. Oxytocin receptor (Homo sapiens), P30559. AID 2435, 2010. Fluo-8 calcium fluorescence; normalized: DMSO 0%, oxytocin 100%. activation, % at 3 µM. 320,000 compounds, 0.32% hits;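 active = activation above the mean of all tested compounds plus 3 SD, cutoff set per screening run, cut at about 20% in these data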;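 also: peak over basal fluorescence ratio from a 100 s FLIPR kinetic read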
OXTR potentiator: human OXTR potentiators, primary screen, fluorescence, CHO-OTR cells, Fluo-8 calcium. Fluo-8 calcium fluorescence, potentiator mode; 0% = oxytocin EC15, 100% = EC100. activation, % at 3 µM. 320,000 compounds, 0.061% hits;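 active = activation above that plate's cutoff, the mean activation of tested compounds plus 3 SD, cut at about 6.6% in these data, passing the limit was not always enough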
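Assay system: CHO cell line stably expressing human OTR | Also added: Oxytocin at about EC15, sub-maximal agonist stimulus | Times: Compound 6 min at room temperature before oxytocin, 100 s read | Measured by: Fluo-8 intracellular calcium fluorescence, ex 470-495, em 515-575 nm | Controls: EC15 oxytocin alone as 0%, 75 nM oxytocin as 100%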
V1aR counter: agonists of human V1a receptor, primary screen, counter-screen for OXTR agonist project, fluorescence, CHO-V1R cells; Fluo-8 calcium fluorescence, agonist mode; 0% DMSO, 100% 3 nM vasopressin; activation, % at 3 µM; 320,000 compounds, 0.25% hits; AID 2797, 2010;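 active = activation above the mean activation of all tested compounds plus 3 SD, per screening run, cut at about 20% in these data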;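 also: signal is peak over basal fluorescence ratio across a 100 second FLIPR read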
Each line names hits and unclear results; the compound was inactive in the other large screens. The list is not random: actives were taken first. Their share in the collection is about 0.55%.

N#C/C(=C/c1ccncc1)c1nc2ccccc2s1	TRPML3 ag 19.3, TRPN1 ag 33.6, OXTR agonist 26.8, V1aR counter 55.2
Cc1cc(=O)c2cccc(Br)c2[nH]1	none
COc1ccccc1CC(=O)Nc1ccc([N+](=O)[O-])cc1O	TRPN1 ag 21
COc1ccc(NC(=O)COC(=O)c2cccn2C)cc1S(=O)(=O)N1CCCCC1	none (no result: TRPML3 ag, TRPN1 ag)
O=C(OCCN1C(=O)c2cccc3c(N4CCOCC4)ccc(c23)C1=O)c1cccc(Cl)c1	OXTR agonist 23, V1aR counter 22
CSc1cccc(NC(=O)c2ccc(NC3=NC4CS(=O)(=O)CC4S3)cc2)c1 (centres undefined)	none (no result: TRPML3 ag, TRPN1 ag)
CCOc1ccc(NS(=O)(=O)c2ccc(C(=O)NCC3(N4CCCCC4)CCCCC3)cc2)cc1	OXTR agonist 35.5, V1aR counter 24.8 (no result: TRPML3 ag, TRPN1 ag)
COc1ccc(C(=O)O)cc1S(=O)(=O)N(C)CCc1cccnc1	none
Cc1ccc(-n2cc(CN3CCC(O)(c4ccccn4)CC3)c(-c3ccc(F)cc3)n2)cc1	none
CCOc1ccccc1N1CCN(S(=O)(=O)c2ccc(F)c(F)c2)CC1	none
CN1C(=O)c2ccc(N3CCCC3)cc2C1=O	none
CC(C)C[C@H]1CN=C(Nc2ccccc2)N1CCc1cccc(F)c1	OXTR agonist 51, V1aR counter 73 (no result: TRPML3 ag, TRPN1 ag)
Cc1c(CN(C)C(=O)/C=C/c2ccc([N+](=O)[O-])cc2)cnn1C	none
CCOC(=O)CC1C(=O)NCCN1c1nc2c(C)cccn2c(=O)c1/C=C1\SC(=S)N(CC(C)C)C1=O (centres undefined)	TRPML3 ag 12, TRPN1 ag 36 (no result: OXTR agonist, OXTR potentiator, V1aR counter)
CCN1CCN(c2c(/C=C3\SC(=S)N(Cc4ccco4)C3=O)c(C)c(C#N)c(=O)n2C)CC1	V1aR counter 20.3
CNC(=S)NNC(=O)c1cccs1	none
CCN(CC)c1ccc(C(=O)O)cc1	none
CC1CN(C(=O)c2ccc(S(=O)(=O)Nc3cccc(C(F)(F)F)c3)cc2)CC(C)O1 (centres undefined)	OXTR agonist 26, V1aR counter 21 (no result: TRPML3 ag, TRPN1 ag)
CC(NC(=O)CCc1ccccc1)c1cc2c(cc1Cl)OCCO2 (centres undefined)	none
Oc1ccc(C23CCCC2C2(CCCC2)c2ccc(O)cc2O3)c(O)c1 (centres undefined)	OXTR agonist 39, V1aR counter 28 (no result: TRPML3 ag, TRPN1 ag)
CC(Oc1ccc(C(=O)c2ccccc2)cc1)C(=O)Nc1ccc(S(N)(=O)=O)cc1 (centres undefined)	OXTR agonist 33, V1aR counter 22
Cc1ccc(C2C(C(=O)c3cccs3)=C(O)C(=O)N2c2nnc(C)s2)cc1 (centres undefined)	TRPML3 ag 22.0, TRPN1 ag 42.3
CCOc1ccc(/C=N/NC(=O)CNC(=O)c2ccc(S(=O)(=O)N3CCOCC3)cc2)cc1	none
CCCc1ccc(C(=O)NC(=O)c2ccccc2O)cc1	TRPN1 ag 20
CC(C)C[C@H]1CN=C(Nc2ccccc2)N1CCc1ccc(F)cc1	OXTR agonist 44, V1aR counter 59 (no result: TRPML3 ag, TRPN1 ag)
COCCn1nnnc1C(C(C)C)N1CCCC(C)C1 (centres undefined)	none
COc1cc(/C=C2\SC(=Nc3ccccc3)NC2=O)cc(Cl)c1O	OXTR agonist 89, V1aR counter 70 (no result: TRPML3 ag, TRPN1 ag)
CCOC(=O)Cc1csc(NC(=O)COc2ccc(N(C)S(=O)(=O)c3ccc(C)cc3)cc2)n1	none
CCCCCCn1c(=O)[nH]c2nc3cc(N)ccc3nc2c1=O	TRPML3 ag 46, TRPN1 ag 37, OXTR agonist 96, V1aR counter 74
CC(NC(=O)COC(=O)c1cc(S(=O)(=O)N2CCOCC2)ccc1F)c1ccccc1 (centres undefined)	none (no result: TRPML3 ag, TRPN1 ag)
CC(=O)Nc1ccc(S(=O)(=O)N(C)C2CCN(C)CC2)cc1	none (no result: TRPML3 ag, TRPN1 ag)
Cc1cc(C)cc(N(CC(=O)N2CCC(C)CC2)S(=O)(=O)c2ccccc2)c1	none
CC(C)=C(C#N)c1nc2ccccc2s1	OXTR agonist 36, V1aR counter 40
O=C(OCCN1C(=O)c2cccc3c(N4CCOCC4)ccc(c23)C1=O)c1ccc(Cl)cc1Cl	none
O=C(Nc1ccccc1)Nc1ncc([N+](=O)[O-])s1	TRPML3 ag 17, TRPN1 ag 22 (no result: OXTR agonist, OXTR potentiator, V1aR counter)
